# Experimental data: ChEMBL document CHEMBL1146122, “Neuropeptide Y (NPY) Y4 receptor selective agonists based on NPY(32-36): development of an anorectic Y4 receptor selective agonist with picomolar affinity” (J Med Chem, 2006)
# Non-standard residues stand in square brackets, D forms with d. Residues, ends and D or L forms follow the SMILES beside them. Nva = CCC[C@H](N)C(=O)O
# Tests used:
# [1] = target: T1, Neuropeptide Y receptor type 2 (Homo sapiens, UniProt P49146); test: Agonist activity at human NPY2 receptor in CHO cells by inhibition of forskolin-stimulated cAMP synthesis; assay type: functional, cell-based
# T1 sequence (P49146 whole entry): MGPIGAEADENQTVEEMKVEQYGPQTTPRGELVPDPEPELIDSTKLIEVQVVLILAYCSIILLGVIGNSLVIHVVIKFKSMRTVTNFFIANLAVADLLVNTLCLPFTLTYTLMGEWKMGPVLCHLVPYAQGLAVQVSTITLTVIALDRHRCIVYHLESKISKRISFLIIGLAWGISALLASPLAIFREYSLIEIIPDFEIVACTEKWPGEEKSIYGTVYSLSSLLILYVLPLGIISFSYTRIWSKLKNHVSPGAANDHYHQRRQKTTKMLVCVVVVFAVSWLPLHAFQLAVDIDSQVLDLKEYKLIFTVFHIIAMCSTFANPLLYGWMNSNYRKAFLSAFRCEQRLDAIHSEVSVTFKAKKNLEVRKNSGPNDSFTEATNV
# Outline: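 Whole-cell cAMP: Y1 in HEK293 cells; Y2, Y4 and Y5 in CHO cells; 30,000 cells/well grown 48 h. Cells preincubated 20 min at 37 °C in HBSS with 10 mM HEPES pH 7.4, 0.2% BSA, 4 mM MgCl2 and 1 mM IBMX. Then 10 min at 37 °C with forskolin (2.5 µM CHO; 5.0 µM HEK293) plus graded peptide. Ethanol lysis, 125I-cAMP flashplate readout. Triplicate points, ≥3 repeats, nonlinear regression.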
# [2] = species on record: Homo sapiens; test: Selectivity for human NPY4 over NPY1 receptor
# [3] = species on record: Homo sapiens; test: Selectivity for human NPY4 over NPY2 receptor
# [4] = target: T1, Neuropeptide Y receptor type 2; test: Displacement of […] from human NPY2 receptor expressed in CHO cells; assay type: cell-based
# Outline: (§1)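 Competition binding on membranes (5-10 µg protein) from CHO cells stably expressing human Y1, Y2 or rat-human hybrid Y5 receptors. Radioligand 0.2 nM 125I-PYY, incubated with a range of peptide concentrations in 50 mM HEPES pH 7.3, 0.1% BSA, 2.5 mM CaCl2 and 1 mM MgCl2 for 90 min at room temperature. Bound ligand separated on PEI-treated glass fibre filters, washed with PBS and γ-counted. 1 µM NPY defined nonspecific binding. Duplicate points, three experiments, nonlinear regression.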
# [5] = target: T2, Neuropeptide Y receptor type 4 (Homo sapiens, UniProt P50391); test: Displacement of [125I]hPP from human NPY4 receptor expressed in CHO cells; assay type: cell-based
# T2 sequence (P50391 whole entry): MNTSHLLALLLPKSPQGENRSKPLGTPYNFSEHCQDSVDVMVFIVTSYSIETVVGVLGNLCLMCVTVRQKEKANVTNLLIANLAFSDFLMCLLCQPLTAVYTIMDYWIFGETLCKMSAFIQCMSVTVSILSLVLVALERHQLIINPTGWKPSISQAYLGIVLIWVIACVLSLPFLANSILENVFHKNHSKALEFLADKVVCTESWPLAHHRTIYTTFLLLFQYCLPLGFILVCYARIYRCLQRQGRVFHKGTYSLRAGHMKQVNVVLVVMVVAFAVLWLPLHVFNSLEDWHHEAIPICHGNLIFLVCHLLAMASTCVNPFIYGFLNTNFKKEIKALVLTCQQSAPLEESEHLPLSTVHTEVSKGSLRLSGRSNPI
# Outline: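 Y4 binding used membranes from CHO cells stably expressing cloned human Y4, with 125I-PP as radioligand. Competing peptides were tested over a range of concentrations in 50 mM HEPES pH 7.3, 0.1% BSA, 2.5 mM CaCl2 and 1 mM MgCl2 for 90 min at room temperature. Separation was by filtration and γ-counting. Nonspecific binding was taken with 1 µM PP. Duplicate points, three experiments, nonlinear regression.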
# [6] = Selectivity for human NPY4 over rat-human hybrid NPY5 receptor
# [7] = Displacement of […] from rat-human hybrid NPY5 receptor expressed in CHO cells; assay type: cell-based; outline: as §1
# [8] = target: T2, Neuropeptide Y receptor type 4; test: Agonist activity at human NPY4 receptor in CHO cells by inhibition of forskolin-stimulated cAMP synthesis
# [9] = target: T3, Neuropeptide Y receptor type 1 (Homo sapiens, UniProt P25929); test: Displacement of […] from human NPY1 receptor expressed in CHO cells; assay type: cell-based; outline: as §1
# T3 sequence (P25929 whole entry): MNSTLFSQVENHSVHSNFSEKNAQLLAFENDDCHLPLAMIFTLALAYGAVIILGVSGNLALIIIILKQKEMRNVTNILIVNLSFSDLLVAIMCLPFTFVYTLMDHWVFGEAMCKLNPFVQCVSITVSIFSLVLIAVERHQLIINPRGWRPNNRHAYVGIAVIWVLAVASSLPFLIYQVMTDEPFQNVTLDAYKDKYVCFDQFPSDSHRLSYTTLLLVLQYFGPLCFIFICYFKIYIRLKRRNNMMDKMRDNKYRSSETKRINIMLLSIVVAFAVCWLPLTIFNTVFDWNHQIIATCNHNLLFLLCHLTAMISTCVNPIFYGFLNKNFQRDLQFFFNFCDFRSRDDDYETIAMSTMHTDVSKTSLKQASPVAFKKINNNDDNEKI
# [10] = target: T3, Neuropeptide Y receptor type 1; test: Agonist activity at human NPY1 receptor in CHO cells by inhibition of forskolin-stimulated cAMP synthesis; assay type: functional, cell-based
Compound,EC50 [1] [nM],Selectivity ratio [2],Selectivity ratio [3],Ki [4] [nM],Ki [5] [nM],Selectivity ratio [6],Ki [7] [nM],EC50 [8] [nM],Ki [9] [nM],EC50 [10] [nM]
CCC[C@H](NC(=O)[C@H](CCCN=C(N)N)NC(=O)[C@H](Cc1c[nH]c2ccccc12)NC(=O)[C@H](Cc1ccc(O)cc1)NC(=O)[C@H](CCCN=C(N)N)NC(=O)[C@H](CCC)NC(=O)[C@H](CCCN=C(N)N)NC(=O)[C@H](Cc1c[nH]c2ccccc12)NC(=O)[C@H](Cc1ccc(O)cc1)NC(=O)[C@H](CCCN=C(N)N)NC(=O)[C@H](CCC)NC(=O)[C@H](CCCN=C(N)N)NC(=O)[C@@H](N)Cc1c[nH]c2ccccc12)C(=O)N[C@@H](CCCN=C(N)N)C(=O)N[C@@H](Cc1ccc(O)cc1)C(N)=O (H-WR[Nva]RYWR[Nva]RYWR[Nva]RY-NH2),1180,10,14,50,3.9,40,160,230,30,–
CCC[C@H](NC(=O)[C@H](CCCN=C(N)N)NC(=O)[C@H](Cc1c[nH]c2ccccc12)NC(=O)[C@@H](N)CCCC[C@H](N)C(=O)N[C@@H](Cc1c[nH]c2ccccc12)C(=O)N[C@@H](CCCN=C(N)N)C(=O)N[C@@H](CCC)C(=O)N[C@@H](CCCN=C(N)N)C(=O)N[C@@H](Cc1ccc(O)cc1)C(N)=O)C(=O)N[C@@H](CCCN=C(N)N)C(=O)N[C@@H](Cc1ccc(O)cc1)C(N)=O (stereo in doubt; 4B),–,–,–,530,2,–,280,370,80,1410
